The source made the active and inactive calls. The rule behind the calls is not given here.
How the values were obtained:
[1] = target: T1, Estrogen receptor (Homo sapiens) (UniProt P03372); experiment: Binding affinity to human estrogen receptor expressed in HEK293 cells by scintillation counting based radioligand competition binding assay; assay type: cell-based
T1 sequence (whole entry): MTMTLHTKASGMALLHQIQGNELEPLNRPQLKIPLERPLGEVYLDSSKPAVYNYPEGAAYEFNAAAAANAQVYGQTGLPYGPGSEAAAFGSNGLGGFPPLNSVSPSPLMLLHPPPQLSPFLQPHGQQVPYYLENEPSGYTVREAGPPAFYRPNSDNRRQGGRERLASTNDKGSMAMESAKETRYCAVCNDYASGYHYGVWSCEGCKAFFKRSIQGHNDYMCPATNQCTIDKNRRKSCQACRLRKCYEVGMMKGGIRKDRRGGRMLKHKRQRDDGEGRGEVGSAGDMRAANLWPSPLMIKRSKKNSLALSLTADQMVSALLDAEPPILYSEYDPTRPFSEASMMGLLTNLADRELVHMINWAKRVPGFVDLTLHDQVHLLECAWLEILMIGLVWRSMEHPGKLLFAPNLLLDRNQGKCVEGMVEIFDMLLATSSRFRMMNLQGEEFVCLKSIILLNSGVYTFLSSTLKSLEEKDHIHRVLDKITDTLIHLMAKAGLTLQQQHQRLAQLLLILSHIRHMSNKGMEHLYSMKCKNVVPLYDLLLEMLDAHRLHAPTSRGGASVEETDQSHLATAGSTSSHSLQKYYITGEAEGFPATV

Glucocorticoid receptor [2] = target: T2, Glucocorticoid receptor (Homo sapiens, UniProt P04150); experiment: Displacement of [3H]-dexamethasone from human glucocorticoid receptor expressed in HEK293 cells by scintillation counting based radioligand competition binding assay; assay type: cell-based
T2 sequence (P04150 whole entry): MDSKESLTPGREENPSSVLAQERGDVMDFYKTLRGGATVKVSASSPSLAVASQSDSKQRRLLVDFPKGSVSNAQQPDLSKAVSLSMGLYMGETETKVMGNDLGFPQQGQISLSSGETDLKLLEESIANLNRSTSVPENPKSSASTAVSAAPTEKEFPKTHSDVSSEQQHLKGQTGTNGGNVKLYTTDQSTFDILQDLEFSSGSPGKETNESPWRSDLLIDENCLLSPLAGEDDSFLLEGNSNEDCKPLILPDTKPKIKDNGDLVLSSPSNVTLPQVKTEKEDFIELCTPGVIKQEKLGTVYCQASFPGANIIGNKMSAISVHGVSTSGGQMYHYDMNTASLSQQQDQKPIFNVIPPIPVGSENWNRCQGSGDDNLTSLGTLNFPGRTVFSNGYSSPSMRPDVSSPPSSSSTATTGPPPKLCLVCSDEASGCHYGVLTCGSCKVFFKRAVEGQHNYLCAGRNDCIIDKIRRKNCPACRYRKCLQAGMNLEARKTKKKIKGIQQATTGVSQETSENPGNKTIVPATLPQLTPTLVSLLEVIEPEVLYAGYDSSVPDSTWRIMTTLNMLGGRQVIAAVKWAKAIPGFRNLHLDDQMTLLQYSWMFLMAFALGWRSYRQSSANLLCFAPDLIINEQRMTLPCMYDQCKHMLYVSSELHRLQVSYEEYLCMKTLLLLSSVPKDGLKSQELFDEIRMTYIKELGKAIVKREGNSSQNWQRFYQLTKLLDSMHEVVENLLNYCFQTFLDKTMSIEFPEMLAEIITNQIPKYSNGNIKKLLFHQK

Glucocorticoid receptor [3] = target: T3, Glucocorticoid receptor (Rattus norvegicus, UniProt P06536); experiment: Antagonist activity against glucocorticoid receptor in rat H4-IIE cells assessed as inhibition of dexamethasone-induced receptor transactivation pre-incubated for 1 hr before dexamethasone addition and measured 24 hrs post dexamethasone stimulation by tyrosine aminotransferase enzyme assay; assay type: cell-based
T3 sequence (P06536 whole entry): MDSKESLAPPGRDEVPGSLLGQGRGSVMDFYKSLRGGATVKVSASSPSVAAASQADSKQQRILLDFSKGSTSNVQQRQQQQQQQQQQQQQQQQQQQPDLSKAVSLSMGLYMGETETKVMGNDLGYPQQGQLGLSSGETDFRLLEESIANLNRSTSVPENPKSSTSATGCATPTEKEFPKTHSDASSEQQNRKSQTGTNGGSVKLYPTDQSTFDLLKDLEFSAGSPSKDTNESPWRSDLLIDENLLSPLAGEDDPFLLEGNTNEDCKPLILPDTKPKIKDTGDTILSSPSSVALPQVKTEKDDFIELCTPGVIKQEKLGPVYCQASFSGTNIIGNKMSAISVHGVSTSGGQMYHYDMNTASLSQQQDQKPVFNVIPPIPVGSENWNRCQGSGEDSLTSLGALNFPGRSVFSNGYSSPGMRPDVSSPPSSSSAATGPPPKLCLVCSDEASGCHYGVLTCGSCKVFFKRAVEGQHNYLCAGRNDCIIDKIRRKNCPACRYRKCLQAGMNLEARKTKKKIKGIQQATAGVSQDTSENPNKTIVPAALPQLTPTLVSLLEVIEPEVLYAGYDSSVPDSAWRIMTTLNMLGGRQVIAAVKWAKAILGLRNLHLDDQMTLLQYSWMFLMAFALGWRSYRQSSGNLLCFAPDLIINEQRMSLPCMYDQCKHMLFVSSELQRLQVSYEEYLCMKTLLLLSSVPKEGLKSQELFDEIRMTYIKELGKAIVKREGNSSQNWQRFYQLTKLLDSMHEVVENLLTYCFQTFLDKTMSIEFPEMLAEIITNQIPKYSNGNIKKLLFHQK

Glucocorticoid receptor [4] = target: T2, Glucocorticoid receptor; experiment: Antagonist activity against glucocorticoid receptor (unknown origin) expressed in HEK293 cells by GRE-dependent luciferase reporter gene assay; assay type: cell-based
[5] = target: T4, Glucocorticoid receptor (Rattus norvegicus) (UniProt P06536); experiment: Agonist activity at glucocorticoid receptor in rat H4-IIE cells assessed as receptor transactivation incubated for 24 hrs by tyrosine aminotransferase enzyme assay; assay type: cell-based
T4 sequence (whole entry): T3 sequence (P06536 whole entry)
Procedure, shortened: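 Rat hepatoma H4IIEC3 cells grown in DMEM with 10% FBS, plated at 100000 cells/well overnight at 37 °C, 5% CO2, then switched to DMEM/F12 with 5% CS-FBS for 24 h. Test compounds at about 0.09 nM–25 μM for 24 h. Lysates given TAT substrate (4.74 mM L-tyrosine, 13.3 mM α-ketoglutarate, pH 7.6) for 2 h at 37 °C, then KOH. A340 read against a standard curve; EC50 from four-parameter logistic fit.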

[6] = target: T5, Glucocorticoid receptor (Homo sapiens) (UniProt P04150); experiment: Agonist activity at glucocorticoid receptor (unknown origin) expressed in HEK293 cells by GRE-dependent luciferase reporter gene assay; assay type: cell-based
T5 sequence (whole entry): T2 sequence (P04150 whole entry)

Syrian golden hamster [7] = experiment: Reduction in LDL level in high fat and high cholesterol diet fed Syrian golden hamster at 30 mg/kg, po qd for 14 days; assay type: functional; settings: Mesocricetus auratus, 336 h
Procedure, shortened: (§1)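 Groups of Syrian golden hamsters (n = 6) kept on a high fat, high cholesterol diet for 14 days, dosed orally at 30 mg/kg once daily. Plasma HDL and LDL compared against untreated HFHC controls; mean with standard errors.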

[8] = Oral bioavailability in rat at 3 mg/kg; assay type: ADME, organism-based; settings: in vivo
Syrian golden hamster [9] = experiment: Increase in HDL level in high fat and high cholesterol diet fed Syrian golden hamster at 30 mg/kg, po qd for 14 days; assay type: functional, Mesocricetus auratus; procedure, shortened: as §1
[10] = AUC in rat at 3 mg/kg, po; assay type: ADME, organism-based; settings: in vivo
[11] = Tmax in rat at 3 mg/kg, po; assay type: ADME, organism-based; settings: in vivo

Row | Structure (SMILES) | Activity [1] | Ki (Glucocorticoid receptor [2]) [nM] | IC50 (Glucocorticoid receptor [3]) [nM] | IC50 (Glucocorticoid receptor [4]) [nM] | Activity [5] | Activity [6] | inhibition in vivo at 30 mg/kg (Syrian golden hamster [7]) [%] | bioavailability [8] [%] | Activity (Syrian golden hamster [9]) [%] | AUC [10] [ng·h/mL] | Tmax [11] [h]
1 | CS(=O)(=O)Nc1cccc2c(-c3ccc(F)cc3)c[nH]c12 | inactive | 94.6 |  |  |  |  |  |  |  |  | 
2 | COc1cc(F)ccc1-c1c(Cc2ccccc2)[nH]c2c(NS(C)(=O)=O)cc(C(C)C)cc12 | inactive | 0.543 | 292 | 7.54 | inactive | inactive |  |  |  |  | 
3 | CS(=O)(=O)Nc1cccc2cc[nH]c12 | inactive | 50 |  |  |  |  |  |  |  |  | 
4 | COc1cc(F)ccc1-c1c(CN(C)Cc2ccccc2)[nH]c2c(NS(C)(=O)=O)cc(C(C)(C)C)cc12 | inactive |  | 14.4 |  | inactive |  |  |  |  |  | 
5 | COc1cc(NS(C)(=O)=O)c2[nH]c(C)c(-c3ccccc3)c2c1 | inactive | 39.8 |  |  |  |  |  |  |  |  | 
6 | COc1cc(F)ccc1-c1c(CN(C)Cc2ccccc2)[nH]c2c(N)cc(F)cc12 | inactive |  |  |  |  |  |  |  |  |  | 
7 | COc1ccc(Cl)cc1-c1c[nH]c2c(NS(C)(=O)=O)cccc12 | inactive | 5.45 | 1250 | 143 | inactive | inactive |  |  |  |  | 
8 | COc1cc(NS(C)(=O)=O)c2[nH]c(C)c(-c3cc(F)ccc3OC)c2c1 | inactive | 115 |  |  |  |  |  |  |  |  | 
9 | COc1ccc(F)cc1-c1c(-c2ccccc2)[nH]c2c(NS(C)(=O)=O)cccc12 | inactive | 53.7 |  |  |  |  |  |  |  |  | 
10 | COc1ccccc1-c1c[nH]c2c(NS(C)(=O)=O)cccc12 | inactive | 3.06 | 1180 | 235 |  |  |  |  |  |  | 
11 | COc1cc(F)ccc1-c1c(CN(C)Cc2ccccc2)[nH]c2c(NS(C)(=O)=O)cc(C(C)C)cc12 | inactive | 1.22 | 10.6 | 2.76 | inactive | inactive | 74 | 51.9 | 73 | 488 | 4
12 | COc1cc(F)ccc1-c1c(C)[nH]c2c(NS(C)(=O)=O)cc(F)cc12 | inactive | 1.32 | 63.4 | 22 | inactive | inactive |  |  |  |  | 
13 | CS(=O)(=O)Nc1cccc2c(-c3cccc(Cl)c3)c[nH]c12 | inactive | 5.04 | 76 | 180 |  |  |  |  |  |  | 
